Most compounds without a hit are left out; they make up all but 2.9% or so of the library.
PfGluPho inh: PfG6PD enzyme inhibitors, primary screen, biochemical, fluorescence intensity, uHTS; glucose-6-phosphate dehydrogenase-6-phosphogluconolactonase (Plasmodium falciparum 3D7); PfGluPho enzyme, NADPH resazurin-diaphorase fluorescence; inhibition, % at 20 µM; hit rate 0.78% among 350,000;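 active = inhibition reaching at least a set limit at 20 µM in the primary screen, cut at about 59% in these data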;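 also: 0% = DMSO wells with substrate and 100% = DMSO wells lacking glucose-6-phosphate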
PfM18AAP inh-1: PfM18AAP inhibitors, malaria aminopeptidase, primary screen, biochemical, QFRET, recombinant enzyme; AID 1822, 2009; H-Glu-NHMec fluorogenic cleavage; hit rate 1.2% among 290,000; inhibition, % at 7.35 µM; M18 aspartyl aminopeptidase (Plasmodium falciparum 3D7);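 active = inhibition above the campaign mean inhibition over all tested compounds plus 3 SD, cut at about 28% in these data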;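 also: 0% = plate median of test compound wells and 100% = 2 mM ZnCl2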
Apaf1 inhib: inhibitors of human Apaf-1 apoptosome, primary screen, biochemical, DEVD-Rh110 fluorescence, uHTS; Apoptotic protease-activating factor 1 (Homo sapiens), O14727; hit rate 0.71% among 330,000; reconstituted apoptosome caspase-3 activity; inhibition, % at 20 µM; active = inhibition of at least 40% at 20 µM;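 also: plate controls were DMSO wells for no effect and DEVD-CHO caspase inhibitor wells for full effect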
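Material: biochemical Apaf-1 apoptosome reconstitution. Medium: Hepes buffer, pH 7.5. Also added: cytochrome c activation, bis-DEVD rhodamine 110 substrate. Timing: 30 min compound preincubation, 50 min activation, room temperature. Measured by: rhodamine 110 fluorescence at Ex 480/Em 540 nm.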
EBNA-1 inhibitor: EBNA-1 DNA-binding inhibitors, primary screen, biochemical, fluorescence polarization. inhibition, % at 14.8 µM. hit rate 0.34% among 300,000. AID 1950, 2009; in the data active = inhibition above about 28%
ZTA counter: ZTA (EBV) inhibition in EBNA-1 counter-screen | P03206 | ZTA-DNA binding, fluorescence polarization | inhibition, % at 11 µM | hit rate 0.15% among 320,000; in the data active = inhibition above about 33%
UBC13 inh: UBC13 polyubiquitin chain formation inhibitors, primary screen, biochemical, TR-FRET, uHTS. Ubiquitin-conjugating enzyme E2 N (Homo sapiens), P61088. AID 485273, 2010. hit rate 0.47% among 330,000. inhibition, % at 20 µM; in the data active = inhibition above about 45%, passing the limit was not always enough
Target sequence (P61088 whole entry, looked up): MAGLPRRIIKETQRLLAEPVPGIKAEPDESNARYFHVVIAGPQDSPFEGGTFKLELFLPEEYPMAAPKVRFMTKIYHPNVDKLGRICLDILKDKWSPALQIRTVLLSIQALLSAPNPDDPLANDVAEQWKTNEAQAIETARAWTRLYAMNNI
PfM18AAP inh-2: PfM18AAP inhibitors, malaria aminopeptidase, confirmation, biochemical, QFRET, recombinant enzyme, triplicate | shares compounds with PfM18AAP inh-1 | H-Glu-NHMec fluorogenic cleavage | inhibition, % at 7.35 µM | hit rate 28% among 2,400;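 active = mean inhibition over replicate wells above the hit cutoff set for the earlier primary screen, cut at about 29% in these data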;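 also: 0% = median of test compound wells and 100% = 2 mM ZnCl2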
CTSL1 counter: cathepsin L1 inhibitors, retest, confirmation, counter-screen for PFM18AAP inhibitor project, biochemical, QFRET, triplicate; inhibition, % at 5.96 µM; purified cathepsin L1, Z-Leu-Arg-MCA fluorescence; AID 2178, 2009; 2,400 tested, under 10 active; shares compounds with PfM18AAP inh-1;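 active = average inhibition across replicates above the hit cutoff set in the earlier primary screen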;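 also: 0% = median of test compound wells and 100% = Z-Phe-Ala-diazomethylketone 1 µM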
Target sequence (P07711 whole entry, looked up): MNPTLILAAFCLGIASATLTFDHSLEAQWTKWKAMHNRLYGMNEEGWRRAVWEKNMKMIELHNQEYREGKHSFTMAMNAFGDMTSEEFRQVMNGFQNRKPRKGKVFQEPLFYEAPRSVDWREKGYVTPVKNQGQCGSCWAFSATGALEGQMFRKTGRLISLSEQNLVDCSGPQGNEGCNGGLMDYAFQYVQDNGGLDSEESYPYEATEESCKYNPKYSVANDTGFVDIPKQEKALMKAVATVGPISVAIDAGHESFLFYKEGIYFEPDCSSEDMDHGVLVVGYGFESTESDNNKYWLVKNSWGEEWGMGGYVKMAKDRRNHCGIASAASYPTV
An asterisk follows results filed as active; · = not tested or not shown.

SMILES	PfGluPho inh	PfM18AAP inh-1	Apaf1 inhib	EBNA-1 inhibitor	ZTA counter	UBC13 inh	PfM18AAP inh-2	CTSL1 counter
O=C(CSc1ncn[nH]1)Nc1ccc([N+](=O)[O-])cc1Br	-11.4	66.6*	-2.2	-1.0	-15.5	-23.9	78.7*	-2.2
O=C(Cn1nc(Cc2cccnc2)c2ccccc2c1=O)Nc1ccccc1F	-18.0	0.7	-12.2	0.5	2.1	1.0	·	·
Nc1ccccc1N=c1ssnc1Cl	58.8	20.6	·	·	·	·	·	·
O=C(NCc1ccco1)Nc1ccc(Br)cc1	-9.0	6.4	-3.8	-7.6	13.4	5.2	·	·
Cn1cnnc1SCC(=O)c1ccc(O)c(O)c1	2.0	53.3*	-9.1	0.4	-0.3	5.9	34.9*	2.8
CC(C)C(=O)Nc1nc(-c2ccc3c(c2)CCN3C(=O)C2CC2)cs1	51.6	2.9	5.9	0.9	-3.2	3.9	·	·
Cc1cccc(S(=O)(=O)NNC(=O)c2sc(C)nc2C)c1	-6.7	7.5	-0.6	-4.2	-4.5	-5.8	·	·
Cc1cc(C)c2nc(NNC(=O)c3ccc(S(=O)(=O)N4CCCC(C)C4)cc3)sc2c1 (stereo unspecified)	-8.7	38.9*	9.9	3.3	4.5	-82.2	-34.9	5.0
CCCC/C=C1/CCC(CN(C)C)C1=O (stereo unspecified)	25.1	·	·	·	·	·	·	·
Nc1ncn(C(=O)c2ccco2)n1	-12.6	45.0*	-3.4	-1.5	-10.0	1.9	51.2*	0.5
Cc1ccc(C(=O)Nn2c(O)c(C=C3N=c4ccccc4=N3)sc2=S)cc1	7.7	54.7*	-2.1	4.3	5.7	-4.8	-30.9	1.4
COc1ccc(-c2sc3ccccc3c2C#CCO)cc1	11.6	0.4	25.2	-6.7	-6.6	17.2	·	·
Cc1nn(C)c(C)c1/C=N/NC(=O)CCn1nc(C)c([N+](=O)[O-])c1C	-1.4	-0.6	9.8	0.4	-5.9	1.5	·	·
COc1ccc(Cc2nnc(N/N=C/c3ccc(O)cc3O)[nH]c2=O)cc1OC	-22.8	39.1*	-2.7	-1.5	-3.9	-40.2	45.6*	1.1
CCOc1cc(/C=N/Nc2nnc(C)n2N)ccc1OC(C)=O	52.5	33.5*	1.5	·	·	-12.0	-59.0	-0.1
CC1CCCN(S(=O)(=O)c2ccc(C(=O)Nc3nnc(C4CC4)o3)cc2)C1 (stereo unspecified)	-27.7	-3.9	-1.4	5.8	1.0	-10.6	·	·
COc1cc(C(=O)OCC(=O)Nc2cc(C)on2)c([N+](=O)[O-])cc1OC	4.5	-5.4	-2.8	2.6	-0.5	-4.9	·	·
CCCN1CCN(CCCNC(=O)c2cc3c(=O)n(C)c4ccccc4c3n2C)CC1	29.6	-1.8	·	-5.7	0.8	·	·	·
Nc1c(C(=O)Nc2cccc(C(=O)O)c2)sc2nc3c(cc12)CCCC3	31.7	5.8	6.2	1.0	1.4	8.3	·	·
S=C1NCC(c2ccccc2)S1 (stereo unspecified)	11.4	·	·	·	·	·	·	·
O=C(CCCN1C(=O)c2ccccc2C1=O)N1CCc2ccccc2C1	-15.0	-14.3	-3.8	16.6	6.2	-2.1	·	·
Cc1nc(/C(=N/O)C(N)=O)cs1	-2.9	47.6*	-21.3	1.5	6.4	18.4	38.0*	-1.2
O=[N+]([O-])c1ccc(NN=Cc2cccc3ccccc23)cc1	11.3	·	·	·	·	·	·	·
CC(=O)c1cnc(N(C)C)s1	0.1	-4.0	-1.8	4.5	-17.5	1.2	·	·
